≈ marks a conversion by molar mass, not a printed value.

In assay [1] the test system is Saccharomyces cerevisiae. Put plainly: Antifungal activity against Saccharomyces cerevisiae by two fold serial dilution method. The class given is functional. Put shortly:
(§1)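 MIC determined by two-fold serial dilution in the appropriate nutrient broth, only for compounds that gave sizeable inhibition zones in the well diffusion screen. Final concentrations stepped down by halves from 66 (66, 33, 16.5 …).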

For assay [2], the system named is Saccharomyces cerevisiae. Put plainly: Antifungal activity against Saccharomyces cerevisiae at 50 ug/ml after 48 hrs by agar well diffusion method. To be noted: read-out: DIZ. The class given is functional. Put shortly:
(§2)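 Fungal agar well diffusion. Plates were seeded with 1 × 10⁶ CFU/mL fungal suspension on Sabouraud dextrose agar. Wells were filled with compound solution from a 100 mg/mL DMSO stock. Plates were incubated 48 h at 28 °C. The mean inhibition zone diameter (mm) was taken from triplicate runs. Ketoconazole was the standard.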

Assay [3] concerns Candida albicans. Put plainly: Antifungal activity against Candida albicans NRRL Y-477 by two fold serial dilution method. The class given is functional. Put shortly: as §1
Assay [4] has as its system Candida albicans. Put plainly: Antifungal activity against Candida albicans NRRL Y-477 at 50 ug/ml after 48 hrs by agar well diffusion method. The class given is functional. To be noted: NRRL Y-477, 48 h, read-out: DIZ. Put shortly: as §2
The test system of assay [5] is Bacillus subtilis. Put plainly: Antibacterial activity against Bacillus subtilis ATCC 6633 after 24 hrs by two fold serial dilution method. It is filed as functional. To be noted: ATCC 6633, 24 h. The method, boiled down:
as §1

Assay [6] concerns Mycolicibacterium phlei. Put plainly: Antibacterial activity against Mycobacterium phlei at 50 ug/ml after 24 hrs by agar well diffusion method. To be noted: read-out: DIZ. The class given is functional. Put shortly:
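Agar well diffusion. Plates were seeded with bacterial suspension at 1 × 10⁸ CFU/mL spread on nutrient agar. Wells received compound solution made as a 100 mg/mL DMSO stock. Plates were incubated 24 h at 37 °C. Read-out was inhibition zone diameter (mm), run in triplicate and averaged. Ciprofloxacin was the reference.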

Assay [7] relates to Staphylococcus aureus. Put plainly: microbe, parasite or virus in culture. To be noted: ATCC 29213, 24 h, read-out: DIZ.
Assay [8] deals with Pseudomonas aeruginosa. Put plainly: Antibacterial activity against Pseudomonas aeruginosa ATCC 27953 after 24 hrs by two fold serial dilution method. To be noted: ATCC 27953, 24 h. It is filed as functional. Put shortly: as §1
Assay [9] concerns Micrococcus luteus. Put plainly: Antibacterial activity against Sarcina lutea after 24 hrs by two fold serial dilution method. The class given is functional. Put shortly:
as §1

Assay [10] has as its system Bacillus subtilis. Put plainly: microbe, parasite or virus in culture. To be noted: ATCC 6633, 24 h, read-out: DIZ.
The test system of assay [11] is Staphylococcus aureus. Put plainly: Antibacterial activity against Staphylococcus aureus ATCC 29213 after 24 hrs by two fold serial dilution method. It is filed as functional. To be noted: ATCC 29213, 24 h. Put shortly: as §1
For assay [12], the system named is Klebsiella pneumoniae. Put plainly: microbe, parasite or virus in culture. To be noted: ATCC 13883, 24 h, read-out: DIZ.
Assay [13] deals with Micrococcus luteus. Put plainly: Antibacterial activity against Sarcina lutea at 50 ug/ml after 24 hrs by agar well diffusion method. The class given is functional. To be noted: read-out: DIZ.
In assay [14] the test system is Priestia megaterium. Put plainly: Antibacterial activity against Bacillus megaterium at 50 ug/ml after 24 hrs by agar well diffusion method. The class given is functional. To be noted: read-out: DIZ.
In assay [15] the test system is Escherichia coli. Put plainly: Antibacterial activity against Escherichia coli ATCC 25922 after 24 hrs by two fold serial dilution method. The class given is functional. To be noted: ATCC 25922, 24 h. The method, boiled down: as §1
Assay [16] has as its system Pseudomonas aeruginosa. Put plainly: microbe, parasite or virus in culture. To be noted: ATCC 27953, 24 h, read-out: DIZ.
The test system of assay [17] is Mycolicibacterium phlei. Put plainly: Antibacterial activity against Mycobacterium phlei after 24 hrs by two fold serial dilution method. It is filed as functional. Put shortly:
as §1

Assay [18] deals with Klebsiella pneumoniae. Put plainly: Antibacterial activity against Klebsiella pneumoniae ATCC 13883 after 24 hrs by two fold serial dilution method. To be noted: ATCC 13883, 24 h. It is filed as functional. The method, boiled down: as §1
Assay [19] concerns Priestia megaterium. Put plainly: Antibacterial activity against Bacillus megaterium after 24 hrs by two fold serial dilution method. The class given is functional. Put shortly:
as §1

Turning to `CC(=O)N1CCN(c2ccc(OCC3COC(Cn4ccnc4)(c4ccc(Cl)cc4Cl)O3)cc2)CC1` (centres undefined) [KETOCONAZOLE], the MIC in [1] is 4.12 µg/mL (≈ 7.76 µM); in assay [3], 8.25 µg/mL (≈ 15.5 µM). Further, the zone of inhibition at 50 µg/mL came out at 23 mm in assay [2] and 22 mm in assay [4].

Take `O=C(O)c1cn(C2CC2)c2cc(N3CCNCC3)c(F)cc2c1=O` [CIPROFLOXACIN]: the minimal inhibitory concentration (MIC) in [5] is 8.25 µg/mL (≈ 24.9 µM); in assay [8], 16.5 µg/mL (≈ 49.8 µM); in assay [9], 16.5 µg/mL (≈ 49.8 µM); in assay [11] it was 8.25 µg/mL (≈ 24.9 µM); in assay [15], 16.5 µg/mL (≈ 49.8 µM); in [17], 16.5 µg/mL (≈ 49.8 µM). The minimal inhibitory concentration (MIC) in [18] worked out at 16.5 µg/mL (≈ 49.8 µM); in assay [19], 8.25 µg/mL (≈ 24.9 µM). Further, the zone of inhibition at 50 µg/mL in [6] is 22 mm; in [7] it was 20 mm; in assay [10], 22 mm; in [12] it was 25 mm; in [13], 20 mm; in assay [14], 24 mm. Moreover, in assay [16], the zone of inhibition at 50 µg/mL turned out to be 24 mm.
